PP1 counter – PP1-alpha phosphatase inhibitors, primary screen, counter-screen for PP5 inhibitor project, biochemical, fluorescence, OMFP substrate, single point; 320,000 tested, 0.9% active; purified PP1alpha; AID 2235, 2010; Serine/threonine-protein phosphatase PP1-alpha catalytic subunit (Homo sapiens), P62136; inhibition, % at 6.7 µM;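 active = inhibition above the mean inhibition of all tested compounds plus 3 SD, computed separately for each screening campaign, cut at about 15% in these data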
Myeloid diff 2 – induction of myeloid progenitor differentiation, primary screen, cell-based, flow cytometry, MLPCN library; ER-HoxA9 myeloid progenitors, lysozyme-GFP differentiation; calls only at 10 µM; 360,000 tested, 1% active;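 active = normalized GFP-positive differentiation at or above the plate's own cutoff, the solvent-only control mean plus 3 SD; inconclusive = no clear call, values can overlap the other calls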;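 note: cells exposed to compound for four days before flow analysis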
PP5 inh – PP5 phosphatase inhibitors, primary screen, biochemical, fluorescence; Serine/threonine-protein phosphatase 5 (Homo sapiens), P53041; purified PP5c, OMFP substrate fluorescence; inhibition, % at 6.7 µM; 320,000 tested, 0.18% active; AID 1987, 2009;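 active = inhibition above the campaign's mean inhibition across all tested compounds plus 3 SD, cut at about 9.5% in these data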;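 note: 0% = DMSO only and 100% = 100 µM cantharidin control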
core dimer inh – inhibitors of HCV core protein dimerization, primary screen, biochemical, TR-FRET, high-throughput; 300,000 tested, 0.33% active; AID 1899, 2009; inhibition, % at 5 µM; TR-FRET GST/Flag-core106 dimerization, 1536-well;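 active = inhibition above the mean of all tested compounds plus 3 SD, set per screening campaign, cut at about 45% in these data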
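Test system: GST/Flag-tagged HCV core106 proteins; Medium: KF-containing HEPES buffer, pH 7.45, DTT, CHAPS, BSA; Times: compound-protein-antibody incubation 4 h at 22.5 °C; Detection: TR-FRET 671 and 617 nm emission; Benchmarks: wells lacking GST-core106 and wells with excess unlabelled core106.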
NadD block – inhibitors of S. aureus NadD, primary screen, biochemical, colorimetric, uHTS; 360,000 tested, 0.78% active; purified NadD enzyme, colorimetric absorbance read-out; inhibition, % at 20 µM; Nicotinate-nucleotide adenylyltransferase NadD (Staphylococcus aureus N315); in the data active = inhibition above about 26%
Fh CTSL1 inh – Fasciola hepatica cathepsin L1 inhibitors, primary screen, counter-screen for PFM18AAP inhibitor project, biochemical, QFRET, fluorogenic peptide substrate; inhibition, % at 5.96 µM; 300,000 tested, 0.49% active; recombinant F. hepatica cathepsin L1, Z-Leu-Arg-MCA fluorescence;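 active = inhibition above the mean of all tested compounds plus 3 SD, set per screening campaign, cut at about 17% in these data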;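 note: 0% = plate median of test compound wells and 100% = 1 µM Z-Phe-Ala-diazomethylketone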
The depositor's hits bear a star; i = inactive; ? = inconclusive; · = no result shown; + = active, no number; ! = not active in a repeat. Shown are actives, neighbours in structure and some others; about 3.1% of the full set was active somewhere.

SMILES	PP1 counter	Myeloid diff 2	PP5 inh	core dimer inh	NadD block	Fh CTSL1 inh
COC(=O)C1C2CC3c4[nH]c5cc(OC)ccc5c4CCN3CC2CC(OC2CCCCO2)C1OC (centres undefined)	·	+	·	·	3	·
CC(=O)c1ccc(-c2ccc(/C=C(/Sc3n[nH]c(C)n3)C(=O)O)o2)cc1	16*	i	2	-21	19	8
CCN1CCN(C(=O)C(=O)c2cn(CC(=O)N3CCCC3)c3ccccc23)CC1	0	i	5	-11	-8	8
COCc1cc(CN2CCCC(C(=O)Nc3cccc(-n4cnnn4)c3)C2)ccc1OC (centres undefined)	-5	i	2	-4	-3	-1
N#CCc1ccc(C(=O)c2ccccc2F)s1	-2	+	-1	15	-3	1
C=COC(=O)CSc1snc(SCC(=O)OC)c1C#N	0	i	0	89*	-2	-11
Cc1nnc(NC(=O)C(C)Sc2nnc(-c3ccco3)n2C(C)C)s1 (centres undefined)	0	i	2	-7	5	-1
Cc1c(C(=O)NCc2ccc([N+](=O)[O-])cc2)sc(=O)n1Cc1ccc2c(c1)OCO2	·	i	·	·	-3	·
COc1ccc(C2=NN(C(N)=S)C(c3ccccc3)C2)cc1 (centres undefined)	3	i	6	-46	-3	55*
N#Cc1ccsc1NC(=O)COc1ccc(-c2nnco2)cc1	9	i	-2	96*	16	-1
CCc1ccc2nc(SCC(=O)Nc3ccccc3N3CCOCC3)c(C#N)cc2c1	1	+	-1	9	2	-3
Cc1cccc(NC(=O)CNC(=O)CN2C(=O)NC3(CCCc4ccccc43)C2=O)c1C (centres undefined)	-2	i	-1	4	-4	-5
CCOc1ccc(OCCC(=O)N2CCN(S(=O)(=O)c3cccc(F)c3)CC2)cc1	-1	i	-2	-5	3	6
CCOC(=O)C1=CCN(S(=O)(=O)c2ccccc2C)C1c1ccc(Cl)c(Cl)c1 (centres undefined)	·	i	·	·	0	·
CC(C)(C)n1nnnc1C(c1ccccc1)N1CCN(c2ncc(C(F)(F)F)cc2Cl)CC1 (centres undefined)	·	i	·	·	7	·
O=c1cc(CSc2nnc(-c3cccs3)n2Cc2ccccc2)nc2sc3ccccc3n12	12	i	2	60*	18	4
O=C(CC[C@H]1O[C@@H](n2cnc3c(NC(=O)c4ccccc4)ncnc32)[C@H](O)[C@@H]1O)NCCCN1CCOCC1	·	i	·	·	-7	·
NC(=S)n1[nH]c(-c2ccc([N+](=O)[O-])cc2)c(N=Nc2ccc(O)cc2)c1=O	17*	i	1	25	54*	7
COc1ccc(NC(=O)Cn2nnc(-c3ccccc3NC(=O)c3ccco3)n2)cc1	2	+	2	4	-2	1
Cc1ccc(CNC(=O)CC(C)S(=O)(=O)c2ccc3c(c2)NC(=O)CS3)o1 (centres undefined)	3	?	-1	4	1	-1
O=C1C(Cl)=C(N2CCCC2)C(=O)N1c1ccc(F)cc1	-3	i	0	3	-8	29*
O=C1N/C(=N/NC(=O)c2cccc3ccccc23)S/C1=C\c1ccccc1OCc1ccccc1	·	i	·	·	82*	·
COc1ccc([N+](=O)[O-])cc1NC(=O)CCS(=O)(=O)c1ccc(Br)cc1	17*	i	5	-57	-9	-1
COc1cc(C=NNC(=O)C(=O)Nc2cccc(Cl)c2)cc(OC)c1O	·	+	·	·	2	·
CN(CC(=O)Nc1cccc(F)c1)C(=O)c1cc(-c2ccco2)nc2ccccc12	-1	i	4	59*	15	1
CCn1c(=N)n(CC(=O)c2ccc(Cl)c(Cl)c2)c2ccccc21	-1	i	3	-2	-8	1
CN(C)C(=O)N1CCN(S(=O)(=O)c2ccc3ccccc3c2)CC1	-3	i	2	-3	-5	-2
O=C(c1cccc(-n2cccc2)c1)N1CCN(S(=O)(=O)c2ccccc2)CC1	13	i	0	65*	5	1
COc1ccc(CN2CCN(S(=O)(=O)c3ccc(NC(C)=O)cc3)CC2)cc1	2	i	1	-1	-5	1

Source: PubChem (several laboratories)
